Assay outcomes from PubChem BioAssay.
SKKanGAS inh – S. pyogenes SKKanGAS growth inhibitors in kanamycin, primary screen, streptokinase expression inhibitor project, SKKanGAS strain, BacTiter-Glo luminescence. 6 h. inhibition, % at 7.5 µM. 1.3% of 300,000 active. AID 1662, 2009;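 active = mean replicate score, as percent of positive control median, at least 50; inconclusive = mean below 50 but one replicate at or above 50; inactive = mean and every replicate below 50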;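 note: strain carries kanamycin resistance gene driven by streptokinase promoter and grows in 40 µg/ml kanamycin; loss of luminescence reflects streptokinase promoter inhibition or plain growth inhibition; 0% = median of DMSO wells and 100% = positive control at its reference dose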
aSyn UTR inh – MLPCN primary screen, SNCA 5' untranslated region; alpha-synuclein 5'UTR reporter, inhibitor activity; inhibition, % (tested at 7.5 µM); 0.82% of 300,000 active; AID 1813, 2009; in the data active = inhibition above about 60%; inconclusive = no clear call, values can overlap the other calls;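 note: H4 neuroglioblastoma cells stably carrying SNCA 5'UTR luciferase fusion; 0% = DMSO wells and 100% = positive control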
Mdm2-MdmX inh – inhibitors of human Mdm2-MdmX association, primary screen, cell-based, luminescence, split luciferase, SaOS-2, uHTS. inhibition, % at 8 µM. AID 485346, 2010. SaOS-2 split-luciferase Mdm2/MdmX complementation. 3% of 330,000 active. Protein Mdm4 (Homo sapiens) + E3 ubiquitin-protein ligase Mdm2 (Homo sapiens), …;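 active = inhibition of at least 50% at 8 µM in the primary screen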
CSC inhib – cancer stem cell viability inhibitors, primary screen, luminescence. cancer stem cell-like cells viability. inhibition, % at 7.5 µM. 1.1% of 300,000 active; in the data active = inhibition above about 75%; inconclusive = no clear call, values can overlap the other calls; tested in HMLE shEcad cells
T cruzi repl – inhibitors of intracellular T. cruzi growth, primary screen, luminescence, NIH3T3 host cells; inhibition, % (concentration not given with the values); T. cruzi beta-gal in NIH3T3, 90 h; AID 1885, 2009; 1.4% of 300,000 active;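 active = mean inhibition across valid replicates above about 55%, limit read from the data; inconclusive = mean below that limit but half or more replicates reach it; inactive = mean below it, under half of replicates reach it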;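 note: signal also drops with host cell toxicity which is not excluded here; 0% = plate median of DMSO wells and 100% = zero luminescence signal; higher percent means less beta-gal luminescence so fewer parasites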
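System: NIH/3T3 fibroblasts plus reporter T. cruzi. Medium: DMEM plus 2% FBS. Probe or stimulus: 5000 reporter trypomastigotes per well. Compound: single 50 nL compound addition per well in DMSO. Incubation: co-culture of at least 90 h after 3 h attachment. Detection: GalScreen β-gal luminescence, detergent lysis, 60 min. Evaluation: parasite load inhibition, %.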
* hit, by the source's call; u = inconclusive; x = no result shown. Sampled rows, rich in hits. Any-hit rate of the full collection: about 5.4%.

SMILES	SKKanGAS inh	aSyn UTR inh	Mdm2-MdmX inh	CSC inhib	T cruzi repl
O=C(NC(=S)NNC(=O)c1cccs1)c1ccc(Br)o1	101*	-13	15	7	-8
O=C1ON=C(c2ccc(Cl)cc2)/C1=C/c1ccc(O)cc1	0	-7	17	79*	-12
Oc1ccc(-c2nc3ccc4ccccc4c3c3c2CCC3)cc1O	13	-151	8	109*	9
O=C(Nc1cccc(-c2nc3ncccc3o2)c1)c1ccccc1	2	-31	24	-10	60*
CC(C)(C)CC(C)(C)NC(=O)/C=C/C(=O)O	2	-18	32	-6	-4
CC(Sc1nc(-c2ccccc2)cc(C(F)(F)F)n1)C(=O)Nc1sc2c(c1C#N)CCC2 (configuration not stated)	-23	29	0	-8	56*
O=S(=O)(NCc1ccccc1)c1ccc(NC(=S)NCc2ccco2)cc1	-3	-13	10	x	-25
CC(NC(=O)C1=CC=CN2CCS(=O)(=O)N=C12)c1ccc(Cl)c(Cl)c1 (configuration not stated)	x	x	-5	x	x
CC(C)(CO)CNC1CCCN(C2Cc3ccccc3C2)C1 (configuration not stated)	0	10	17	-11	66*
Cc1ccccc1-n1c(SCC(=O)NC(N)=O)nc2sc(-c3ccccc3)cc2c1=O	86*	30	12	x	6
COc1ccc(NC(=O)c2ccccn2)cc1	8	75*	29	18	-6
CCC(=O)Nc1ccc(NC(=O)CSc2nc3c(c(=O)n(C)c(=O)n3C)n2CC)cc1	-2	-38	9	2	3
COc1ccc2oc(=O)cc(-c3cc4cccc(OC)c4o3)c2c1	-11	38	37	-17	11
Cc1[nH]n(-c2ccccc2)c(=O)c1/C=N/NC(=O)c1cccc(F)c1	68*	58	41	49	-25
Cc1ccccc1NC(=O)c1nc(S(C)(=O)=O)ncc1Cl	12	6	39	9	46
O=C(COc1ccc2ccccc2c1)NNC(=O)c1ccc([N+](=O)[O-])cc1	-13	-15	2	-1	-12
Cc1cc(C(=O)NCC(=O)OCC(=O)N(C(C)C)C(C)C)ccc1[N+](=O)[O-]	4	-3	15	x	-34
O=C(Nc1cccc(Cl)c1N1CCCCC1)c1ccc2c(c1)OCCO2	62*	23	19	u	29
O=C(Nc1ccc(F)cc1F)N1CCCCC1c1cccnc1 (configuration not stated)	3	-21	16	-8	57*
Cc1cccn2c(Nc3ccccc3)c(-c3ccccn3)nc12	68*	5	-5	-6	5
O=C(Cn1cc(C(=O)c2ccco2)c2ccccc21)NC1CC1	5	-13	5	-14	-16
O=C(c1ccc(COc2ccc(Cl)cc2Cl)o1)N1CCCC1	8	-63	5	-6	20
Cc1cc2ncn(/N=C/c3ccc([N+](=O)[O-])o3)c2cc1C	-12	-122	26	15	60*
CC1CCc2c(sc(NC(=O)Cn3cnc([N+](=O)[O-])n3)c2C(N)=O)C1 (configuration not stated)	3	10	28	4	68*
Cc1c(Cl)c([N+](=O)[O-])nn1CCCC(=O)Nc1c(Cl)cccc1Cl	-6	-5	-12	14	15
SMILES	SKKanGAS inh	aSyn UTR inh	Mdm2-MdmX inh	CSC inhib	T cruzi repl
Cc1ccc(NCC(=O)c2ccc(C)cc2)cc1	-1	-125	-23	7	56*
COc1ccc(C(CNC(=O)c2cccc(N(C)C)c2)N2CCCC2)cc1 (configuration not stated)	1	-19	16	-5	18
CCOc1ccc(S(=O)(=O)N(C)CC(=O)N2CCN(CC)CC2)cc1	-1	13	22	-7	6
C/C(=N\Nc1cc(C(F)(F)F)ccc1Cl)c1ccccc1O	15	-20	2	77*	4
COc1cc2c(cc1NC(=O)/C=C/c1ccccc1)oc1ccccc12	-18	-50	2	73	28
Cn1c(CN2CCCC(C(=O)c3ccc4c(c3)OCO4)C2)nc2ccccc21 (configuration not stated)	-6	-2	12	-3	73*
O=[N+]([O-])c1cc(CN2CCN(c3cccc(C(F)(F)F)c3)CC2)c2cccnc2c1O	95*	71*	24	5	76*
Cc1cccc(NC(=O)CSc2nnc3ccc(-c4ccccn4)nn23)c1	-6	5	22	16	-8
O=C(NC(=S)N1CCN(c2ccc(C(F)(F)F)cc2[N+](=O)[O-])CC1)c1cccs1	87*	5	8	12	13
CCOc1ccc(S(=O)(=O)NCCC(=O)NCC(c2ccc(F)cc2)N2CCOCC2)cc1 (configuration not stated)	-13	0	9	0	-5
COc1ccc(Cc2nc3ccc(C(=O)NC(C)c4cnn(C)c4)cc3o2)cc1 (configuration not stated)	2	8	25	-11	0
Cc1ccc(NC(=O)Cn2nnc(-c3ccccc3NC(=O)c3cccs3)n2)cc1	31	67*	48	-10	22
CCN(Cc1ccc(O)cc1)CC1CCCN(CCc2cccc(F)c2)C1 (configuration not stated)	-2	-13	16	-1	61*
COc1ccc(C(=O)OC(C)CN2CCOCC2)cc1 (configuration not stated)	-1	-18	29	-10	-3
COc1ccc(CCNCc2ccc(OCC(=O)N3CCCCC3)c(OC)c2)cc1OC	-7	-6	10	-16	57*
COc1cccc(C(=O)NNC(=O)C(=O)Nc2cccc(Cl)c2C)c1	27	-14	4	x	-6
CCN(CCCn1c(SCC#N)nc2ccccc2c1=O)c1ccccc1	61*	43	17	13	19
Cc1onc(-c2ccccc2)c1C(=O)Nc1nnc(C(C)C)s1	-2	-1	17	-4	-1
CC(C)(C)c1nnc(NC(=O)NS(=O)(=O)c2ccccc2)s1	-4	-12	5	2	-7
N#Cc1c(N)c(C#N)c(-c2ccc3c(c2)OCO3)c2c1CCCC2	1	30	20	2	23
CCOc1ccc(CN2CCN(Cc3cccn3-c3cccnc3)CC2CCO)cc1 (configuration not stated)	3	-3	5	-18	60*
NNC(=O)c1nn(-c2ccccc2)cc1O	-3	83*	-3	-7	-13
Cc1cccnc1NC(=S)NC(=O)c1cccs1	4	-398	-186	-6	-23
Cc1ccc(C(=O)NC(=S)NNC(=O)COc2ccc([N+](=O)[O-])cc2)cc1	82*	-4	0	6	-4
COC(=O)c1sccc1NC(=O)Nc1ccc(F)cc1F	-5	7	8	13	-11
COc1ccc(CC(=O)N[C@@H]2c3cc(OC)c(OC)cc3C[C@H]2O)cc1	x	x	3	x	x
CCOc1ccc(CN(C)C(=O)[C@H](C)NC(=O)c2ccco2)cc1OC	7	13	-2	-15	-5
